Experimental data from ChEMBL document CHEMBL5252535, “Design of nucleotide-mimetic and non-nucleotide inhibitors of the translation initiation factor eIF4E: Synthesis, structural and functional characterisation” (Eur J Med Chem, 2016).
Activity calls are given as the source filed them. No cut-off for these calls is given here.

Assays:
Reticulocyte [1] = assay: Inhibition of cap dependent translation of renilla luciferase mRNA in pRHCVF RNA primed rabbit reticulocyte lysate at 100 uM incubated for 90 mins by […]; assay type: functional, subcellular; details: Oryctolagus cuniculus
Outline: (§1)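 Rabbit reticulocyte lysate primed with 20 ng capped pRHCVF RNA (20 μL), 30 °C for 90 min, then on ice. Renilla (cap-dependent) and firefly (HCV IRES) luciferase read; final DMSO ≤1%; inhibition relative to 1% DMSO control set at 100%; m7GTP positive control. Three independent experiments, Student's t-test, S.D.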

[2] = target: T1, Eukaryotic translation initiation factor 4E (Homo sapiens, UniProt P06730); assay: Inhibition of m7GDP fluorescent probe binding to recombinant eIF4E (unknown origin) assessed as dissociation constant by fluorescence polarization assay
[3] = target: T1, Eukaryotic translation initiation factor 4E; assay: Inhibition of P32-[alpha-GTP] cap radiolabelled RNA binding to recombinant eIF4E (unknown origin) assessed as decrease in cross linked RNA-eIF4E complex formation preincubated with UV radiation for 30 mins followed by RNase addition and measured after 30 mins by SDS-PAGE based autoradiographic analysis
HeLa [4] = assay: Inhibition of protein synthesis in methionine-starved human HeLa cells incubated for 24 hrs by scintillation counting based 35S-Met incorporation assay; assay type: functional, cell-based
Outline: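 HeLa cells seeded at 6 × 10^4 per well, grown 24 h to 70% confluency, treated 24 h; Met-starved 30 min in Met-free DMEM with fresh compound, then pulsed 30 min with 35S-Met. Cells washed, lysed, protein TCA-precipitated and scintillation counted; puromycin positive control; three independent occasions; IC50 derived.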

MCF7 = assay: Inhibition of protein synthesis in methionine-starved human MCF7 cells incubated for 24 hrs by scintillation counting based 35S-Met incorporation assay; assay type: functional, cell-based
Reticulocyte [5] = assay: Inhibition of HCV-IRES mediated cap-independent translation of firefly luciferase mRNA in rabbit reticulocyte lysate at 100 uM incubated for 90 mins by […]; assay type: functional, subcellular; details: Oryctolagus cuniculus; outline: as §1
Reticulocyte [6] = assay: Inhibition of cap dependent translation of renilla luciferase mRNA in pRHCVF RNA primed rabbit reticulocyte lysate at 25 to 100 uM incubated for 90 mins by […]; assay type: functional, subcellular; details: Oryctolagus cuniculus, dose 25-100 µM; outline: as §1
Reticulocyte [7] = assay: Inhibition of HCV-IRES mediated cap-independent translation of firefly luciferase mRNA in rabbit reticulocyte lysate at 25 to 100 uM incubated for 90 mins by […]; assay type: functional, subcellular; details: Oryctolagus cuniculus, dose 25-100 µM; outline: as §1
HeLa [8] = assay: Downregulation of cMyc protein level in human HeLa cells at 50 to 100 uM incubated for 2 hrs by Western blot analysis; assay type: functional, cell-based; details: dose 50-100 µM
Outline: (§2)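 HeLa cells treated 2 h; lysates probed by western blotting for c-myc and cyclin D1, actin as loading control.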

HeLa [9] = assay: Downregulation of cyclin D1 protein level in human HeLa cells at 50 to 100 uM incubated for 2 hrs by Western blot analysis; assay type: functional, cell-based; details: dose 50-100 µM; outline: as §2
HeLa [10] = assay: Inhibition of cap dependent translation in human HeLa cells assessed as decrease in amount of RNA incorporated in polysomes at 25 uM incubated for 2 hrs by UV absorbance recording based assay; assay type: functional, cell-based
Outline: (§3)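 HeLa cells seeded in 15-cm dishes, grown 24 h to 70% confluency, treated 2 h; cycloheximide (0.1 mg/mL) added, cells harvested on ice and lysed (300 mM NaCl, 15 mM MgCl2, 15 mM Tris pH 7.5, heparin, cycloheximide, 0.1% Triton X-100). Lysates run on 10–60% sucrose gradients, 38,000 rpm 2 h; 1 mL fractions with continuous UV absorbance; polysome vs subpolysome areas compared; puromycin positive control.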

HeLa [11] = assay: Inhibition of cap dependent translation in human HeLa cells assessed as increase in sub-polysomal material at 50 to 100 uM incubated for 2 hrs by UV absorbance recording based assay; assay type: functional, cell-based; details: dose 50-100 µM; outline: as §3

T1 sequence (P06730 whole entry): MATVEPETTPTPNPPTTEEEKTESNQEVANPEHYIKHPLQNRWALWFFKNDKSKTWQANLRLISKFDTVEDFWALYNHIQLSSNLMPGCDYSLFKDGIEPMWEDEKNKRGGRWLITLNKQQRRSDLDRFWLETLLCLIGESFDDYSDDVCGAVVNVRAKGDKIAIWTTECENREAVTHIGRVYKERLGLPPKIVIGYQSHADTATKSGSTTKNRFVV

Compound | inhibition (Reticulocyte [1]) | Kd [2] | IC50 [3] | inhibition (Reticulocyte [5]) | inhibition (Reticulocyte [6]) | inhibition (Reticulocyte [7]) | inhibition (HeLa [4]) | inhibition (MCF7) | Activity (HeLa [8]) | Activity (HeLa [9]) | inhibition (HeLa [10]) | inhibition (HeLa [11])
C[n+]1cn([C@@H]2O[C@H](CNS(=O)(=O)c3ccc(C(=O)O)cc3)[C@@H](O)[C@H]2O)c2nc(N)[nH]c(=O)c21 | Active |  |  | inactive |  |  | inactive | inactive |  |  |  | 
C[n+]1cn([C@@H]2O[C@H](COP(=O)(O)OP(=O)(O)OP(=O)(O)O)[C@@H](O)[C@H]2O)c2nc(N)[nH]c(=O)c21 |  |  |  |  |  |  | inactive | inactive |  |  |  | 
C[n+]1cn([C@@H]2O[C@H](COP(=O)(O)O)[C@@H](O)[C@H]2O)c2nc(N)[nH]c(=O)c21 |  |  |  |  |  |  | inactive | inactive |  |  |  | 

The next lines start with results.

inhibition (Reticulocyte [1]) | Kd [2] | IC50 [3] | inhibition (Reticulocyte [5]) | inhibition (Reticulocyte [6]) | inhibition (Reticulocyte [7]) | Compound | inhibition (HeLa [4]) | inhibition (MCF7) | Activity (HeLa [8]) | Activity (HeLa [9]) | inhibition (HeLa [10]) | inhibition (HeLa [11])
Active | 56.5 µM | 12.6 µM | inactive |  |  | Nc1nc2c(c(=O)[nH]1)[n+](Cc1ccccc1)cn2[C@@H]1O[C@H](CNS(=O)(=O)C(F)(F)F)[C@@H](O)[C@H]1O | inactive | inactive |  |  |  | 
 | 57.8 µM |  |  | Active | inactive | CC(C)CNC(=S)N(Cc1ccccc1)Cc1cc2cc3c(cc2[nH]c1=O)OCO3 |  |  | Active | Active | Active | Active
